In ChEMBL document CHEMBL3576820, “Discovery of benzimidazole oxazolidinediones as novel and selective nonsteroidal mineralocorticoid receptor antagonists” (ACS Med Chem Lett, 2015):
pIC50: −log10 of the molar value. Calls of active or inactive are those of the source. The rule behind the calls is not given here.

Assays:
Rattus norvegicus [1] = experiment: Natriuretic activity in WKY rat at 30 to 100 mg/kg, po measured over 6 hrs; format: functional, organism-based
[2] = molecular target: T1, Mineralocorticoid receptor (Homo sapiens) (UniProt P08235); experiment: Agonist activity at human mineralocorticoid receptor by cell-based assay
T1 sequence (whole entry): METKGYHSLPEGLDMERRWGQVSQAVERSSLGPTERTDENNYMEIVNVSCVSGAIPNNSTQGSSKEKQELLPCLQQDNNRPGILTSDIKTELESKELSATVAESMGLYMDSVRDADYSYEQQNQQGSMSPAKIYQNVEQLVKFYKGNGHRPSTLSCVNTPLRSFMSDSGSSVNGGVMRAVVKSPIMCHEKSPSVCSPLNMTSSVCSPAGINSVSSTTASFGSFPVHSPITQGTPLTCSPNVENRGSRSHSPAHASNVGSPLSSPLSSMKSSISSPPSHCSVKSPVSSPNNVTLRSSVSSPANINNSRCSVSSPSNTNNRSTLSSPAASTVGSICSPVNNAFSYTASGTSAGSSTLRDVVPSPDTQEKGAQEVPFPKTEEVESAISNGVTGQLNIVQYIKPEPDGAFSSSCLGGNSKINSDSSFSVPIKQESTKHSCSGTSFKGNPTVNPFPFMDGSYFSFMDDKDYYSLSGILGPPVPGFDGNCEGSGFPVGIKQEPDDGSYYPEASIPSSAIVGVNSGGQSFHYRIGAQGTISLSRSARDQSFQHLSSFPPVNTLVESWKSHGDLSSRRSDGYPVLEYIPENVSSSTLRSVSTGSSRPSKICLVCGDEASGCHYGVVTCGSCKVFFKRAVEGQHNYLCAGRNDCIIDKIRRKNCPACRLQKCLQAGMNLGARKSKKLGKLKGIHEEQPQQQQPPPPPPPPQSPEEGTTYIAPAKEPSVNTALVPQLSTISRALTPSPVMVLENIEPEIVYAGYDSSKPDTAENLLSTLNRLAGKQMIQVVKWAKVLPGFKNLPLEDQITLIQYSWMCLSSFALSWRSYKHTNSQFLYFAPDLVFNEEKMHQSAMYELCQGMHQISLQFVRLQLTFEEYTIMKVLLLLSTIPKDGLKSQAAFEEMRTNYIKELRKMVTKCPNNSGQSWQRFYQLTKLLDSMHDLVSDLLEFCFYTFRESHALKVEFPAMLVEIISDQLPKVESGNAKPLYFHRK

[3] = molecular target: T2, Progesterone receptor (Homo sapiens) (UniProt P06401); experiment: Agonist activity at human progesterone receptor beta by cell-based assay
T2 sequence (whole entry): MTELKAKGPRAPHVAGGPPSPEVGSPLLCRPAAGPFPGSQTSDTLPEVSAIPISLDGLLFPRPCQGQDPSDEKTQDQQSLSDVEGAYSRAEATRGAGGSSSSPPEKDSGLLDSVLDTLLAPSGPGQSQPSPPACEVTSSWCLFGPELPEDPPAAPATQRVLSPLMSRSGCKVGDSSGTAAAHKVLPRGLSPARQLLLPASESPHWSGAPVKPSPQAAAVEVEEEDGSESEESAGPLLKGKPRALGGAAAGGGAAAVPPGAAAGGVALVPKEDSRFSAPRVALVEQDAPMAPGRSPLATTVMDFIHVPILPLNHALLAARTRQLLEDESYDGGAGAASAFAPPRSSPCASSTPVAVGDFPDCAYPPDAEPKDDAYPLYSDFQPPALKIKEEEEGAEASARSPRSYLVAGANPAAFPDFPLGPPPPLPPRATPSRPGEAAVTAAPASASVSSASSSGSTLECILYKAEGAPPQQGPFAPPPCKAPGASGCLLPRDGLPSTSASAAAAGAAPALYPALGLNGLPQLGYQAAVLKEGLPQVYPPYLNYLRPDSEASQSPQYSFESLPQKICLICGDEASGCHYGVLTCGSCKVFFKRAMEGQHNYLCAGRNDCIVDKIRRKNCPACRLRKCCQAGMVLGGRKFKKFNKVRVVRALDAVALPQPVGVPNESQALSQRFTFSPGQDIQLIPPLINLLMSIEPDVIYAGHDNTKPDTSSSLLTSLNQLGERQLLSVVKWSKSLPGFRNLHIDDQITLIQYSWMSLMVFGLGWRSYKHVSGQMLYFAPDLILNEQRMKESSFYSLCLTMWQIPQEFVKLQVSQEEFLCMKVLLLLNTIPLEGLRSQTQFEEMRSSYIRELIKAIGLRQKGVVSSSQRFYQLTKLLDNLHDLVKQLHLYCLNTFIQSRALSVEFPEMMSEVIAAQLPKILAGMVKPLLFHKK

[4] = molecular target: T3, Estrogen receptor (Homo sapiens) (UniProt P03372); experiment: Agonist activity at human estrogen receptor alpha by cell-based assay
T3 sequence (whole entry): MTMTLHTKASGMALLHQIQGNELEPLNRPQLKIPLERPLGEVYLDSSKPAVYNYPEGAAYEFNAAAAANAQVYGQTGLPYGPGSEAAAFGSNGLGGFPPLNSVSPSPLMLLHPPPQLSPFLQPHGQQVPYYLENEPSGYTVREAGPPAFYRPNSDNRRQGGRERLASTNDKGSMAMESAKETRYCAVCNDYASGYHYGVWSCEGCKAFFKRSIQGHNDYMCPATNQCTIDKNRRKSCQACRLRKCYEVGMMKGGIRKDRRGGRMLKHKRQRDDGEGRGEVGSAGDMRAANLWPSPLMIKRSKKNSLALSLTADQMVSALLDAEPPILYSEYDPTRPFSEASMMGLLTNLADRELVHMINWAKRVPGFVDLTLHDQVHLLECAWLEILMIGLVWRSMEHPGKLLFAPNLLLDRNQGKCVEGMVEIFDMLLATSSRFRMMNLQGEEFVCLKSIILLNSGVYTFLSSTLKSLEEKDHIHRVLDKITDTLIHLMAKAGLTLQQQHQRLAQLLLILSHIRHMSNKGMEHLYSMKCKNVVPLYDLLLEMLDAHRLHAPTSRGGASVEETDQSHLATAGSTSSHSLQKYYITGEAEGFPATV

[5] = Metabolic stability in rat liver microsomes assessed as compound remaining at 1 uM after 0.5 hrs; format: ADME; settings: read-out: Stability
Rattus norvegicus [6] = experiment: Dose normalized AUC in Wistar han rat at 2 mg/kg, po; format: ADME, organism-based; settings: in vivo
In short: (§1)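 Wistar Han rats. IV dose 1 mg/kg in DMSO/PEG200/water (10:60:30), n=2. Oral dose 2 mg/kg in imwitor/tween (1:1) by gavage, n=3. Values are averages. Derived: F%, plasma clearance, Vdss, terminal half-life and oral AUC normalized to dose.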

[7] = Plasma protein binding in human; format: ADME, cell-free; settings: read-out: PPB
[8] = Terminal half life in Wistar han rat at 2 mg/kg, po and 1 mg/kg, iv; format: ADME, organism-based; settings: in vivo, read-out: beta t1/2 (converted); in short: as §1
[9] = Metabolic stability in human liver microsomes assessed as compound remaining at 1 uM after 0.5 hrs; format: ADME; settings: read-out: Stability
[10] = Plasma clearance in Wistar han rat at 2 mg/kg, po and 1 mg/kg, iv; format: ADME, organism-based; in short: as §1
[11] = molecular target: T4, Mineralocorticoid receptor (Homo sapiens, UniProt P08235); experiment: Antagonist activity at human mineralocorticoid receptor overexpressed in CHOK1 cells assessed as inhibition of aldosterone-induced protein interaction with coactivator peptide after 6 hrs by luminescence assay; format: cell-based, CHO-K1
T4 sequence (P08235 whole entry): T1 sequence (whole entry)

[12] = Fraction unbound in 10% human plasma; format: ADME, cell-free; settings: 10% plasma
In short: (§2)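 Free fraction measured in the presence of 10% plasma (human or rat), taken as correlating with the free fraction in whole plasma.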

[13] = Fraction unbound in 10% rat plasma; format: ADME, cell-free; settings: 10% plasma; in short: as §2
[14] = Volume of distribution at steady state in Wistar han rat at 2 mg/kg, po and 1 mg/kg, iv; format: ADME, organism-based; settings: in vivo, read-out: Vdss; in short: as §1
[15] = Plasma protein binding in rat; format: ADME, cell-free; settings: read-out: PPB
[16] = Oral bioavailability in Wistar han rat at 2 mg/kg; format: ADME, organism-based; settings: in vivo; in short: as §1

| Activity [2] | Activity [3] | Activity [4] | remaining at 0.5 h, 1 µM [5] | AUC/dose (Rattus norvegicus [6]) | fraction unbound [7] | half-life [8] | remaining at 0.5 h, 1 µM [9] | clearance [10] | pIC50 [11] | fraction unbound [12] | fraction unbound [13] | Vd [14] | fraction unbound [15] | bioavailability [16] | Compound | Activity (Rattus norvegicus [1]) |
| --- | --- | --- | --- | --- | --- | --- | --- | --- | --- | --- | --- | --- | --- | --- | --- | --- |
| inactive | inactive | inactive |  |  |  |  |  |  |  |  |  |  |  |  | CC(=O)S[C@@H]1CC2=CC(=O)CC[C@]2(C)[C@H]2CC[C@@]3(C)[C@@H](CC[C@@]34CCC(=O)O4)[C@H]12 | Active |
| inactive | inactive | inactive | 51% | 0.067 µM·kg·h/mg | < 0.01 | 2.4 h | 77% | 23 mL/min/kg | 6.82 | 0.002 | 0.005 | 3.4 L/kg | < 0.01 | 44% | C[C@H](c1ccc(F)cc1)N1C(=O)O[C@](Cc2ccccc2)(c2nc3c(C(F)(F)F)cccc3[nH]2)C1=O |  |
| inactive | inactive | inactive | 26% |  |  |  | 38% |  | 6.77 |  |  |  |  |  | C[C@H](c1ccc(F)cc1)N1C(=O)O[C@](Cc2ccccc2)(c2nc3c(-c4cccnc4)cccc3[nH]2)C1=O |  |
| inactive | inactive | inactive | 37% |  |  |  | 60% |  | 7.21 |  |  |  |  |  | C[C@H](c1ccc(F)cc1)N1C(=O)O[C@](Cc2ccccc2)(c2nc3cc(-c4cnoc4)ccc3[nH]2)C1=O |  |
